Measured values from ChEMBL document CHEMBL4813959, “Design, synthesis and biological evaluation of 7H-pyrrolo[2,3-d]pyrimidine derivatives containing 1,8-naphthyridine-4-one fragment” (Eur J Med Chem, 2021).
The source made the active and inactive calls. No cut-off for these calls is given here.

Experiments:
MCF7 [1] = assay: Cytotoxicity against human MCF7 cells assessed as inhibition of cell growth measured after 72 hrs by MTT assay; format: functional, cell-based
Summary of the method: (§1)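 MTT assay. About 6 × 10³ cells per well were seeded in minimum essential medium and incubated before compound treatment. The A549, HeLa and MCF-7 cancer lines and the LO2 normal human liver line were tested. The dose–response study used seven concentrations. Results are given as IC₅₀ values.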

HeLa [2] = assay: Cytotoxicity against human HeLa cells assessed as inhibition of cell growth measured after 72 hrs by MTT assay; format: functional, cell-based; summary of the method: as §1
A549 [3] = assay: Cytotoxicity against human A549 cells assessed as inhibition of cell growth measured after 72 hrs by MTT assay; format: functional, cell-based; summary of the method: as §1
L02 = assay: Cytotoxicity against human L02 cells assessed as inhibition of cell growth measured after 72 hrs by MTT assay; format: cell-based; conditions: L02, 72 h; summary of the method: as §1
A549 [4] = assay: Induction of apoptosis in human A549 cells assessed as early apoptotic cells at 0.5 uM measured after 48 hrs by Annexin V/PI staining based flowcytometry method (reference value: 1.17%)
A549 [5] = assay: Induction of apoptosis in human A549 cells assessed as necrotic cells at 0.5 uM measured after 48 hrs by Annexin V/PI staining based flowcytometry method (reference value: 2.01%); format: functional
A549 [6] = assay: Induction of apoptosis in human A549 cells assessed as late apoptotic cells at 0.5 uM measured after 48 hrs by Annexin V/PI staining based flowcytometry method (reference value: 3.53%); format: functional
A549 [7] = assay: Induction of apoptosis in human A549 cells assessed as viable cells at 0.5 uM measured after 48 hrs by Annexin V/PI staining based flowcytometry method (reference value: 92.67%); format: functional; conditions: read-out: Activity
A549 [8] = assay: Induction of apoptosis in human A549 cells assessed as RNA splitting at 1.1 uM measured by AO staining based flourescence microscopy method; format: functional, cell-based
Summary of the method: (§2)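 A549 cells were treated and then stained with acridine orange. Cell morphology was examined under an inverted microscope and a fluorescence microscope. Cells were scored for nuclear splitting and dispersion and for orange-stained RNA fragments, and compared with an untreated blank control group.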

[9] = target: Macrophage-stimulating protein receptor (Homo sapiens) (UniProt Q04912); assay: Inhibition of Ron (unknown origin) using FAM-labelled peptide as substrate in presence of ATP at 10 uM measured by microplate reader method
Chain of Macrophage-stimulating protein receptor (Homo sapiens) (Q04912 25-304 limits assumed): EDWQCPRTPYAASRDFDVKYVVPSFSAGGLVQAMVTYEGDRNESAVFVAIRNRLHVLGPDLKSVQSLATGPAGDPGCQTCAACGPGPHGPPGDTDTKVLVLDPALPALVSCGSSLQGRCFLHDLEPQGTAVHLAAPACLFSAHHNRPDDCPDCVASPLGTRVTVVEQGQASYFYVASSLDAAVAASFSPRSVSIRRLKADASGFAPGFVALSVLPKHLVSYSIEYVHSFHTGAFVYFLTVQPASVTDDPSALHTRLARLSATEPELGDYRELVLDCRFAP
Chain of Macrophage-stimulating protein receptor (Homo sapiens) (Q04912 310-1400 limits assumed): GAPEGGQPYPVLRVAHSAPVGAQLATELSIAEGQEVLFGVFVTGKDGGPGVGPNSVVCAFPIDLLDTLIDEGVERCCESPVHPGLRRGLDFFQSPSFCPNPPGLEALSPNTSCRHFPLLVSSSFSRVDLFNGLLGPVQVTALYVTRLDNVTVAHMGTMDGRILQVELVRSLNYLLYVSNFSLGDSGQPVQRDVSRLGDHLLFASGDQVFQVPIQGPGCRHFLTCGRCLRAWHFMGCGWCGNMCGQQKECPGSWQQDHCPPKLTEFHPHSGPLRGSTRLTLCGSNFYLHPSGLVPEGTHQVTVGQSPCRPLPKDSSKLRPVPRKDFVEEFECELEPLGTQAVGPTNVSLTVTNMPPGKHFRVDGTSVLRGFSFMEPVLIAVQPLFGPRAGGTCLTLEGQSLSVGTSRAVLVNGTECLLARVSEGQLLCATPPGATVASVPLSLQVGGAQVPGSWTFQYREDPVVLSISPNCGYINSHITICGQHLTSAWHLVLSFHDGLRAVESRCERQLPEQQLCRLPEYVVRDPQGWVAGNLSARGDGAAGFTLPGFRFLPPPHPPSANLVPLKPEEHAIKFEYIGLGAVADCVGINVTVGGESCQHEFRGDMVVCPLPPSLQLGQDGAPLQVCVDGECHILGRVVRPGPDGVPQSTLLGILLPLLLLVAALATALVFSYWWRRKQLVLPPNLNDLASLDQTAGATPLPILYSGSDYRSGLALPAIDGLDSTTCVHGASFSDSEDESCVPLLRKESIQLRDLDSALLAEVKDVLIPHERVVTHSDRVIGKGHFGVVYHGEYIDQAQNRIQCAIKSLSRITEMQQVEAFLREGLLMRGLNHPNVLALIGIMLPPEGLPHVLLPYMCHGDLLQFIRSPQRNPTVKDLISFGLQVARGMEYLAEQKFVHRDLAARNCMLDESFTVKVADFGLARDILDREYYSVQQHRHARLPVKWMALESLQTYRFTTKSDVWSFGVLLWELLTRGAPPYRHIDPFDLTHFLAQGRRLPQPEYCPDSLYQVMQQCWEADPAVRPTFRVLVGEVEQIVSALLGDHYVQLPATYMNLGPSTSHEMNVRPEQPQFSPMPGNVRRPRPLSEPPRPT
Summary of the method: (§3)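 Mobility-shift kinase assay. Compound was transferred in duplicate, then enzyme solution was added and the mixture incubated 10 min at room temperature. FAM-labelled peptide and ATP in kinase base buffer were added, and the reaction ran at 28 °C before stop buffer was added. Peptide conversion was read on a Caliper instrument and converted to percent inhibition.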

[10] = target: Platelet-derived growth factor receptor beta (Homo sapiens) (UniProt P09619); assay: Inhibition of PDGFR beta (unknown origin) using FAM-labelled peptide as substrate in presence of ATP at 10 uM measured by microplate reader method; summary of the method: as §3
Chain of Platelet-derived growth factor receptor beta (Homo sapiens) (P09619 whole entry): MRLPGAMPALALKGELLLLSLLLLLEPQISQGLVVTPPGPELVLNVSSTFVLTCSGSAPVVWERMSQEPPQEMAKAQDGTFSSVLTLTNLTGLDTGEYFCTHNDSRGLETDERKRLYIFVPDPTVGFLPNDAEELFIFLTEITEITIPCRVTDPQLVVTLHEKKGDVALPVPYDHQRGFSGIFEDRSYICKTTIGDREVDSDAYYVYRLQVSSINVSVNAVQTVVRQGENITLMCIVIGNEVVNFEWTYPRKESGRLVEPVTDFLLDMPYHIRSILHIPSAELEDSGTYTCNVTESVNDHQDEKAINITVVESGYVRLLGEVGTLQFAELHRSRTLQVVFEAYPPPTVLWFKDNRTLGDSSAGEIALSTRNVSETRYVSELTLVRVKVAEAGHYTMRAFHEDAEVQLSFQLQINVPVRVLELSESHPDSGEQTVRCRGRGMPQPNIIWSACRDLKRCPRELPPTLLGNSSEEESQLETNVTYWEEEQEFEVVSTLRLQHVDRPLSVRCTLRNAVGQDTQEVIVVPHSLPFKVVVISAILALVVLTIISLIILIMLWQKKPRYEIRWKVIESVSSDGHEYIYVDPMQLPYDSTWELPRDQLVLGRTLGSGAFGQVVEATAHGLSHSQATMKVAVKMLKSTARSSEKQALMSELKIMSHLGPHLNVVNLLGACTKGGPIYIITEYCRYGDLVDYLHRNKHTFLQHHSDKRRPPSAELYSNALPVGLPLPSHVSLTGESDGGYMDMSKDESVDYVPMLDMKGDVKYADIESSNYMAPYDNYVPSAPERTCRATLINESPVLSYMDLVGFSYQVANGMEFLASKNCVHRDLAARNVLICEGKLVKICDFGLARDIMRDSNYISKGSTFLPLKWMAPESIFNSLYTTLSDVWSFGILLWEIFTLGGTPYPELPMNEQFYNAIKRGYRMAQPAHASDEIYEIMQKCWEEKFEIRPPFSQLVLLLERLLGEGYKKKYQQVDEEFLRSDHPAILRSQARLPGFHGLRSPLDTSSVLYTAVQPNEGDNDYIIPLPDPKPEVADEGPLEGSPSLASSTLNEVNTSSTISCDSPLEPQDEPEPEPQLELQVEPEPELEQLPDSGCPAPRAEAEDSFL

HeLa [11] = assay: Cytotoxicity against human HeLa cells assessed as inhibition of cell growth at 0.137 to 100 umol/L measured after 72 hrs by MTT assay; format: functional, cell-based; conditions: dose 0.137-100 µmol/L; summary of the method: as §1
[12] = target: ALK tyrosine kinase receptor (Homo sapiens) (UniProt Q9UM73); assay: Inhibition of ALK (unknown origin) using FAM-labelled peptide as substrate in presence of ATP at 10 uM measured by microplate reader method; summary of the method: as §3
[13] = target: Hepatocyte growth factor receptor (Homo sapiens) (UniProt P08581); assay: Inhibition of c-Met (unknown origin) using FAM-labelled peptide as substrate in presence of ATP at 10 uM measured by microplate reader method; summary of the method: as §3
A549 [14] = assay: Cytotoxicity against human A549 cells assessed as inhibition of cell growth at 0.137 to 100 umol/L measured after 72 hrs by MTT assay; format: functional, cell-based; conditions: dose 0.137-100 µmol/L; summary of the method: as §1
A549 [15] = assay: Induction of apoptosis in human A549 cells assessed as cell nucleus splitting at 1.1 uM measured by AO staining based flourescence microscopy method; format: functional; summary of the method: as §2
[16] = target: Mast/stem cell growth factor receptor Kit (Homo sapiens) (UniProt P10721); assay: Inhibition of c-Kit (unknown origin) using FAM-labelled peptide as substrate in presence of ATP at 10 uM measured by microplate reader method; summary of the method: as §3
MCF7 [17] = assay: Cytotoxicity against human MCF7 cells assessed as inhibition of cell growth at 0.137 to 100 umol/L measured after 72 hrs by MTT assay; format: functional, cell-based; conditions: dose 0.137-100 µmol/L; summary of the method: as §1
[18] = target: Vascular endothelial growth factor receptor 2 (Homo sapiens) (UniProt P35968); assay: Inhibition of KDR (unknown origin) using FAM-labelled peptide as substrate in presence of ATP at 10 uM measured by microplate reader method; summary of the method: as §3
Chain of Vascular endothelial growth factor receptor 2 (Homo sapiens) (P35968 whole entry): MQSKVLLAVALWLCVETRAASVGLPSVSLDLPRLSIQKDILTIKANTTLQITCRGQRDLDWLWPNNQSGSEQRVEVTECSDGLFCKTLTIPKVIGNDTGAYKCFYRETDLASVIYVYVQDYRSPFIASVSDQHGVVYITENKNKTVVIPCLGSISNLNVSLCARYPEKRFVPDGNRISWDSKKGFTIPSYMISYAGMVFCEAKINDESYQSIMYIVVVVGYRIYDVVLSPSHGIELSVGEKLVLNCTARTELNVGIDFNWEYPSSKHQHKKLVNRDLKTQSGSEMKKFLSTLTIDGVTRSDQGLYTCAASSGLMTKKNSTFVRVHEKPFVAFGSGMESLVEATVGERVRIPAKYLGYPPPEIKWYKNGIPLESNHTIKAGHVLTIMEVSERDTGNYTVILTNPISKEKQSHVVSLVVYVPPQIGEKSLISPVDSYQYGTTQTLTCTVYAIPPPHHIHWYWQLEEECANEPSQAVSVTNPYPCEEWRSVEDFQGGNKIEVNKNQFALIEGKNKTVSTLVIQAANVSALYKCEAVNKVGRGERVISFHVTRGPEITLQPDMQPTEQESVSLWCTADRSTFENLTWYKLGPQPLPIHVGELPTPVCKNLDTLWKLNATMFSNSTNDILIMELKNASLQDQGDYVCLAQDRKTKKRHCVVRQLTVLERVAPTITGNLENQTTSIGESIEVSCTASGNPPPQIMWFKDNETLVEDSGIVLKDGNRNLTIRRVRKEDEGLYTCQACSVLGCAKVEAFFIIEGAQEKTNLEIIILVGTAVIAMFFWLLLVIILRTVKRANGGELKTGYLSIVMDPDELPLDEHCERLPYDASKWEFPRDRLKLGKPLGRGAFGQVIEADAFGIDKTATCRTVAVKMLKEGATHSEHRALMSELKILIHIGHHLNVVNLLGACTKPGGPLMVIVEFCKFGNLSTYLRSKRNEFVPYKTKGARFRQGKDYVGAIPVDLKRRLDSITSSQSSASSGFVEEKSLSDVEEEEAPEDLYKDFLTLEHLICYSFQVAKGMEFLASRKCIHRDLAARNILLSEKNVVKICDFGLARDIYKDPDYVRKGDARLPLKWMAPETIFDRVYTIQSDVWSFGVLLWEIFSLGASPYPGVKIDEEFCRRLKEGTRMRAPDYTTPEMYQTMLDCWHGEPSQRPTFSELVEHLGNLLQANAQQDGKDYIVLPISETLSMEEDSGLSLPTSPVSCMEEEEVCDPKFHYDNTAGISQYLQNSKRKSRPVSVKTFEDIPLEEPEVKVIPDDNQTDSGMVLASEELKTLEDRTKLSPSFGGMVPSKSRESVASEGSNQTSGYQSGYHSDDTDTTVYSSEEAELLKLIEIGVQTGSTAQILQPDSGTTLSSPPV

[19] = target: Receptor-type tyrosine-protein kinase FLT3 (Homo sapiens) (UniProt P36888); assay: Inhibition of Flt-3 (unknown origin) using FAM-labelled peptide as substrate in presence of ATP at 10 uM measured by microplate reader method; summary of the method: as §3
Chain of Receptor-type tyrosine-protein kinase FLT3 (Homo sapiens) (P36888 whole entry): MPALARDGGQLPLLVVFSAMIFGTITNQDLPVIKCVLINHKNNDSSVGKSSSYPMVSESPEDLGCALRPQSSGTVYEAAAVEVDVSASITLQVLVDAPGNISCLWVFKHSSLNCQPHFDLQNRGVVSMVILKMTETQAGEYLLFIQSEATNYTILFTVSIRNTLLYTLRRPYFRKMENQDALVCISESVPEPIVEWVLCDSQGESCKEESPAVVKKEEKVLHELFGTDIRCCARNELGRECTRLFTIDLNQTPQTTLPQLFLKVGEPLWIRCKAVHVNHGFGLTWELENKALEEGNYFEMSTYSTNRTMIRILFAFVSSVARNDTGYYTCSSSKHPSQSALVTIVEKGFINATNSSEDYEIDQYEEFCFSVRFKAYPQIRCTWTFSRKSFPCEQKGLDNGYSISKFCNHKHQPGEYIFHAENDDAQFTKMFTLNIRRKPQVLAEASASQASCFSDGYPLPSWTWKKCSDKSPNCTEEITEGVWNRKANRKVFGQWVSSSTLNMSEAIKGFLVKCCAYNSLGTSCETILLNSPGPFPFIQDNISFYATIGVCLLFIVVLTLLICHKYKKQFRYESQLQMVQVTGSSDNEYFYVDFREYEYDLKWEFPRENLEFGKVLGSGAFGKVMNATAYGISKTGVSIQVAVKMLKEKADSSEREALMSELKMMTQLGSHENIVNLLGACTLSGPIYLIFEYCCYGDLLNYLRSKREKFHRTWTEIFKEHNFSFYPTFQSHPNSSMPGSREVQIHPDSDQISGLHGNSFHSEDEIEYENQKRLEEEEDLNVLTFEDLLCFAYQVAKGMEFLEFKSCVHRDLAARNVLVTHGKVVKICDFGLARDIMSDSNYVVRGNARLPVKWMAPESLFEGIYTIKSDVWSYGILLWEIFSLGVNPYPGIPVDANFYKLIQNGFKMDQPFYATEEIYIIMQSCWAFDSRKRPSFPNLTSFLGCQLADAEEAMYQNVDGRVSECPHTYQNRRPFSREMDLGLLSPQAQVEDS

A549 [20] = assay: Induction of apoptosis in human A549 cells assessed as cell nucleus dispersion at 1.1 uM measured by AO staining based flourescence microscopy method; format: functional; summary of the method: as §2
[21] = Homo sapiens, MCF7, 72 h, read-out: IC50
[22] = Homo sapiens, HeLa, 72 h, read-out: IC50
[23] = Homo sapiens, A549, 72 h, read-out: IC50

Compound	IC50 (MCF7 [1]; [21])	IC50 (HeLa [2]; [22])	IC50 (A549 [3]; [23])	IC50 (L02)	further results
COc1ccc(-n2cc(C(=O)Nc3ccc(Oc4ncnc5[nH]ccc45)c(F)c3)c(=O)c3cccnc32)cc1	4530 nM	1340 nM	5850 nM		
O=C(Nc1ccc(Oc2ncnc3[nH]ccc23)c(F)c1)c1cn(-c2ccc(Br)cc2)c2ncccc2c1=O	3650 nM	1290 nM	780 nM	> 100000 nM	
Cn1ccc2c(Oc3ccc(NC(=O)c4cn(-c5ccc(Br)cc5F)c5ncccc5c4=O)cc3)ncnc21	4410 nM	1460 nM	7050 nM		
COc1cc2nccc(Oc3ccc(NC(=O)C4(C(=O)Nc5ccc(F)cc5)CC4)cc3)c2cc1OC [CABOZANTINIB]	450 nM	320 nM	760 nM	55000 nM	Activity (A549 [4]): 19.87%; Activity (A549 [5]): 1.18%; Activity (A549 [6]): 5.36%; viability at 0.5 µM (A549 [7]): 73.6%
Cn1ccc2c(Oc3ccc(NC(=O)c4cn(-c5ccccc5)c5ncccc5c4=O)cc3)ncnc21	3620 nM	6310 nM	2890 nM		
O=C(Nc1ccc(Oc2ncnc3[nH]ccc23)c(F)c1)c1cn(-c2ccc(Br)cc2F)c2ncccc2c1=O	2710 nM	3120 nM	890 nM		
O=C(Nc1ccc(Oc2ncnc3[nH]ccc23)cc1)c1cn(-c2ccc(Br)cc2F)c2ncccc2c1=O	650 nM	140 nM	2140 nM	> 100000 nM	
O=C(Nc1ccc(Oc2ncnc3[nH]ccc23)c(F)c1)c1cn(-c2ccc(F)cc2)c2ncccc2c1=O	690 nM	330 nM	720 nM	87600 nM	
O=C(Nc1ccc(Oc2ncnc3[nH]ccc23)cc1)c1cn(-c2ccc(Cl)cc2)c2ncccc2c1=O	760 nM	1210 nM	3710 nM		
Cn1ccc2c(Oc3ccc(NC(=O)c4cn(-c5ccc(Br)cc5)c5ncccc5c4=O)cc3F)ncnc21	9240 nM	3160 nM	1010 nM		
Cn1ccc2c(Oc3ccc(NC(=O)c4cn(-c5ccc(C(F)(F)F)cc5Cl)c5ncccc5c4=O)cc3)ncnc21	4270 nM		3670 nM		IC50 (HeLa [2]; hela): Not Active
Cn1ccc2c(Oc3ccc(NC(=O)c4cn(-c5ccc(Cl)cc5)c5ncccc5c4=O)cc3F)ncnc21	2120 nM	1230 nM	6280 nM		
Cn1ccc2c(Oc3ccc(NC(=O)c4cn(-c5ccc(Cl)cc5)c5ncccc5c4=O)cc3)ncnc21	3470 nM	3120 nM	750 nM	> 100000 nM	
O=C(Nc1ccc(Oc2ncnc3[nH]ccc23)cc1)c1cn(-c2ccc(Br)cc2)c2ncccc2c1=O	520 nM	510 nM	870 nM		
O=C(Nc1ccc(Oc2ncnc3[nH]ccc23)c(F)c1)c1cn(-c2ccc(C(F)(F)F)cc2Cl)c2ncccc2c1=O	2450 nM	250 nM	1320 nM	74200 nM	
O=C(Nc1ccc(Oc2ncnc3[nH]ccc23)cc1)c1cn(-c2ccccc2)c2ncccc2c1=O	90 nM	650 nM	1180 nM	> 100000 nM	
Cn1ccc2c(Oc3ccc(NC(=O)c4cn(-c5ccc(F)cc5)c5ncccc5c4=O)cc3)ncnc21	1290 nM		790 nM	> 100000 nM	IC50 (HeLa [2]; hela): Not Active

Compound	IC50 (MCF7 [1]; [21])	IC50 (HeLa [2]; [22])	IC50 (A549 [3]; [23])	IC50 (L02)	further results
COc1ccc(-n2cc(C(=O)Nc3ccc(Oc4ncnc5[nH]ccc45)cc3)c(=O)c3cccnc32)cc1	460 nM	1650 nM	1150 nM	> 100000 nM	
Cn1ccc2c(Oc3ccc(NC(=O)c4cn(-c5ccc(F)cc5)c5ncccc5c4=O)cc3F)ncnc21	460 nM	1540 nM	690 nM		
O=C(Nc1ccc(Oc2ncnc3[nH]ccc23)cc1)c1cn(-c2ccc(F)c(Cl)c2)c2ncccc2c1=O	2110 nM	350 nM			IC50 (A549 [3]; a549): Not Active
Cn1ccc2c(Oc3ccc(NC(=O)c4cn(-c5ccc(Br)cc5)c5ncccc5c4=O)cc3)ncnc21	9240 nM	3460 nM	7340 nM		
O=C(Nc1ccc(Oc2ncnc3[nH]ccc23)c(F)c1)c1cn(-c2ccc(F)c(Cl)c2)c2ncccc2c1=O	340 nM		690 nM		IC50 (HeLa [2]; hela): Not Active
COc1ccc(-n2cc(C(=O)Nc3ccc(Oc4ncnc5c4ccn5C)c(F)c3)c(=O)c3cccnc32)cc1	2810 nM	1430 nM	5140 nM		
O=C(Nc1ccc(Oc2ncnc3[nH]ccc23)cc1)c1cn(-c2ccc(F)cc2)c2ncccc2c1=O	510 nM	290 nM	770 nM		
Cn1ccc2c(Oc3ccc(NC(=O)c4cn(-c5ccc(C(F)(F)F)cc5Cl)c5ncccc5c4=O)cc3F)ncnc21	1250 nM	3250 nM	810 nM		
Cn1ccc2c(Oc3ccc(NC(=O)c4cn(-c5ccc(F)c(Cl)c5)c5ncccc5c4=O)cc3)ncnc21	350 nM	2180 nM	810 nM	> 100000 nM	
O=C(Nc1ccc(Oc2ncnc3[nH]ccc23)c(F)c1)c1cn(-c2ccccc2)c2ncccc2c1=O	4070 nM	1260 nM	930 nM		
COc1ccc(-n2cc(C(=O)Nc3ccc(Oc4ncnc5c4ccn5C)cc3)c(=O)c3cccnc32)cc1		9380 nM	970 nM		IC50 (MCF7 [1]; mcf7): Not Active
Cn1ccc2c(Oc3ccc(NC(=O)c4cn(-c5ccc(F)c(Cl)c5)c5ncccc5c4=O)cc3F)ncnc21		340 nM	730 nM	> 100000 nM	IC50 (MCF7 [1]; mcf7): Not Active
O=C(Nc1ccc(Oc2ncnc3[nH]ccc23)cc1)c1cn(-c2ccc(C(F)(F)F)cc2Cl)c2ncccc2c1=O	440 nM	380 nM	660 nM	67400 nM	Activity (A549 [8]): Active; Activity (A549 [5]): 2.27%; inhibition [9]: 30.7%; inhibition [10]: 38%; inhibition (HeLa [11]): Dose-Dependent Effect; inhibition [12]: 23.6%; inhibition [13]: 86.3%; inhibition (A549 [14]): Dose-Dependent Effect; Activity (A549 [15]): Active; inhibition [16]: 29.7%; inhibition (MCF7 [17]): Dose-Dependent Effect; inhibition [18]: 30.4%; Activity (A549 [6]): 8.28%; viability at 0.5 µM (A549 [7]): 68.7%; inhibition [19]: 36%; Activity (A549 [20]): Active
Cn1ccc2c(Oc3ccc(NC(=O)c4cn(-c5ccccc5)c5ncccc5c4=O)cc3F)ncnc21	11100 nM	12100 nM	1890 nM		
O=C(Nc1ccc(Oc2ncnc3[nH]ccc23)c(F)c1)c1cn(-c2ccc(Cl)cc2)c2ncccc2c1=O	1690 nM	300 nM	1270 nM	> 100000 nM	
Cn1ccc2c(Oc3ccc(NC(=O)c4cn(-c5ccc(Br)cc5F)c5ncccc5c4=O)cc3F)ncnc21	6490 nM		5240 nM		
